NR2E3 ag-1: agonists of human nuclear receptor NR2E3. GST-NR2E3/biotin-RetCOR TR-FRET, 1536-well. Q9Y5X4. AID 2300. actives 0.12% (n = 320,000). inhibition of corepressor binding, % at 4.78 µM;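 active = percent inhibition above the cutoff of mean plus 3 SD of all tested compounds, set per screening campaign, cut at about 20% in these data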;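 note: 0% = DMSO wells and 100% = biotin wells as full block of FRET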
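system = GST-tagged NR2E3 plus biotinylated RetCOR corepressor | input = 1.35 nM GST-NR2E3 | also added = 7 nM biotin-RetCOR | schedule = 5 h incubation at 4 °C | measured by = TR-FRET with europium anti-GST and streptavidin-D2, 340 nm excitation | read-out = percent loss of FRET ratio relative to control wells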
GASC-1 inh: human JMJD2C demethylase inhibition. inhibition, % at 2.35 µM. actives 0.069% (n = 330,000). AID 2099. GST-JMJD2C(1-420) H3K9me3 demethylation, DELFIA europium;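 active = more than half of a compound's replicate wells show inhibition beyond 50%, single wells judged on their own value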;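 note: signal counts dimethyl H3K9 product captured on neutravidin plate; 0% = median of DMSO wells and 100% = 0.3 times that DMSO median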
Target sequence (Q9H3R0 1-420 limits assumed): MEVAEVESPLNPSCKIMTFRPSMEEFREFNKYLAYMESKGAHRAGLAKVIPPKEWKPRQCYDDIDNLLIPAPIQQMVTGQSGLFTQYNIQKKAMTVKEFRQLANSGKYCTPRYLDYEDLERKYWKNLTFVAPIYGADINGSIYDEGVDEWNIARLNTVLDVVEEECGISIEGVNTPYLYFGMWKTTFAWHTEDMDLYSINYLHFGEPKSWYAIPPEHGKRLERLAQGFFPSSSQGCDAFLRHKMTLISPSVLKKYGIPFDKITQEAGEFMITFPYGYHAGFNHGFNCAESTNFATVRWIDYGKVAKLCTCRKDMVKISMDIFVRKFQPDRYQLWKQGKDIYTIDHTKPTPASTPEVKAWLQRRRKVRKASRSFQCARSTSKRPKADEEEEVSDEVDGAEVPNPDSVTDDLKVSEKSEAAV
ADAM10 inh: inhibitors of human ADAM10. recombinant ADAM10, EDANS/DABCYL FRET peptide cleavage, 3 h. inhibition, % at 7 µM. actives 0.62% (n = 370,000);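 active = inhibition above a per-campaign cutoff equal to the mean of compounds falling between control-based bounds plus 3 SD, cut at about 20% in these data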;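 note: 0% = DMSO wells while the 100% control is not disclosed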
NR2E3 ag-2: human photoreceptor-specific nuclear receptor agonism | Q9Y5X4 | CHO-S Gal4-NCOR/VP16-NR2E3 two-hybrid, luciferase | inhibition of corepressor binding, % at 3.98 µM | actives 0.35% (n = 360,000);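 active = inhibition above the mean of all tested compounds plus 3 SD, cut at about 70% in these data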;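 note: 0% = DMSO with NR2E3 transfected cells and 100% = cells lacking NR2E3 construct; higher means lower luciferase signal from less NR2E3 corepressor binding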
KLK7 zymogen act: proKLK7 (human) activation, primary screen; purified proKLK7, EDANS-DABCYL substrate fluorescence; 100% is mature enzyme control, 0% vehicle; actives 0.9% (n = 370,000); P49862; AID 652039; activation, % at 7 µM;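 active = activation above the mean of all tested compounds plus 3 SD, computed per campaign excluding outliers beyond control limits, cut at about 13% in these data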
Target sequence (P49862 whole entry, looked up): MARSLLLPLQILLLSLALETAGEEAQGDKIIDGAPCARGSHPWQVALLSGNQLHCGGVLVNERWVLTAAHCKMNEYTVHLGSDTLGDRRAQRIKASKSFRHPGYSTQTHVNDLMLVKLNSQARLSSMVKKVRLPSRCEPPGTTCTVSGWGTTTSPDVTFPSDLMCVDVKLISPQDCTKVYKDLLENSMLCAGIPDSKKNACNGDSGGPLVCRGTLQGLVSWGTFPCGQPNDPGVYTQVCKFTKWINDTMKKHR
ADAM17 inh: inhibitors of human ADAM17; inhibition, % at 6.95 µM; AID 720648; recombinant ADAM17, EDANS/DABCYL FRET peptide cleavage; actives 0.83% (n = 370,000); P78536;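 active = inhibition above the mean of compounds lying between control limits plus 3 SD, set per campaign, cut at about 8.5% in these data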;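 note: 0% = DMSO-only wells as the low control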
KLK7 act conf: proKLK7 activation, confirmation; shares compounds with KLK7 zymogen act; purified proKLK7, EDANS-DABCYL substrate fluorescence; scaled: vehicle 0, mature enzyme 100; activation, % at 7 µM; actives 68% (n = 3,200);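 active = activation, as change over the incubation, above the mean of all tested compounds plus 3 SD, cut at about 13% in these data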
EDANS-DABCYL int: optically interferes with EDANS-DABCYL signal, flagging KLK7 hits; actives 80% (n = 3,200); EDANS-DABCYL substrate fluorescence interference, no enzyme, 4 h; solvent 0%, active enzyme control 100%; activation, % at 7 µM; shares compounds with KLK7 zymogen act; AID 686952;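 active = activation above the all-compound mean plus 3 SD, ignoring values outside control-based bounds, cut at about 4.8% in these data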;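 note: value is the 4 h activation minus the activation read at time zero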
K7 EDANS ctr: EDANS fluorescence interference in dose response, no enzyme; actives 20% (n = 250); EDANS-DABCYL peptide fluorescence interference; EC50, µM; shares compounds with KLK7 zymogen act; AID 720493;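 active = compounds that raise the fluorescence signal in this interference counterscreen, with EC50 at or below 10 µM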;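 note: intact quenched peptide substrate alone read at 355 nm excitation and 520 nm emission; signal is fluorescence gain from T0 to T4 after four hours at room temperature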
Numbers without * were called inactive; i = inactive; nt = not tested or not shown. Compounds with a hit are over-represented: about 2.5% of the library has one in this group of screens.

SMILES | NR2E3 ag-1 | GASC-1 inh | ADAM10 inh | NR2E3 ag-2 | KLK7 zymogen act | ADAM17 inh | KLK7 act conf | EDANS-DABCYL int | others
CCN1CCCC1CN(Cc1cc2ccc(C)cc2[nH]c1=O)C(=S)Nc1cccc(OC)c1 (stereo not drawn) | 2 | 3 | -11 | -35 | 0 | 1 | nt | nt
CCCC(=O)Nc1c(-c2ccc(OC)cc2)c(=O)c2ccccc2n1C | 2 | 30 | -332 | -30 | 17* | -107 | 20* | 17* | K7 EDANS ctr=i
O=C(NC1CC1)c1ccccc1 | nt | nt | -16 | -20 | 0 | -5 | nt | nt
OC[C@@H]1CN(Cc2cccnc2)C[C@H](n2cnc3c(N4CCCC4)ncnc32)O1 | nt | nt | -23 | -6 | 0 | -5 | nt | nt
Cc1ccc(C)n1-c1nccc(-c2cccs2)n1 | 1 | -4 | i | -29 | 52* | i | 111* | 136*
O=C1NC(=O)C2(CCCCCCCCCCC2)N1 | -4 | 7 | 1 | 2 | 0 | -1 | nt | nt
O=C(Nc1ccccc1C(=O)Nc1ccccc1C(=O)NCc1ccco1)c1ccco1 | -1 | -5 | -25 | -6 | 20* | -16 | -103 | -119
N=c1c(C(=O)NCCN2CCOCC2)cc2c(=O)n3ccccc3nc2n1CCCN1CCOCC1 | -2 | -13 | i | 11 | 14* | -381 | 4 | 5.0*
CN(CC(=O)Nc1cccc(F)c1)C(=O)c1cccc(S(=O)(=O)N2CCN(Cc3ccccc3)CC2)c1 | nt | nt | 1 | 22 | 0 | 6 | nt | nt
COc1ccc(C(C)C)cc1-c1cncc(NC(C)=O)n1 | nt | nt | -44 | -10 | 0 | -12 | nt | nt
O=[N+]([O-])c1ccc(CNc2ccc(Cl)cc2)s1 | 4 | -24 | 3 | -21 | 0 | 4 | nt | nt
CC1C(=O)N(Cc2cn(CCC3OCCO3)nn2)CCS(=O)(=O)N1Cc1ccc(-c2ccncc2)cc1 (stereo not drawn) | nt | nt | -11 | -18 | 0 | 1 | nt | nt
CCCCCn1c(N)c(C#N)c2nc3ccccc3nc21 | 7 | 0 | i | 5 | 22* | i | -60 | -56
OCCNc1c2ccccc2nc2c(F)c(F)c(F)c(F)c12 | -2 | -1 | i | -16 | 18* | -303 | 19* | 8.6* | K7 EDANS ctr=>69
CNc1cncc(-c2cccc(O)c2)n1 | nt | nt | i | -4 | 37* | i | 35* | 36*
CCOc1ccc(OCCC(=O)OCC(=O)NC2CCCCC2)cc1 | 0 | -21 | -1 | -18 | 0 | 1 | nt | nt
COc1ccccc1NC(=O)CNC(=O)c1ccccc1 | 2 | -9 | 9 | -13 | 0 | 0 | nt | nt
COc1ccc(C(=O)N2CCCC(Nc3ccc(F)cc3)C2)c(OC)c1 (stereo not drawn) | 0 | 1 | 4 | 3 | 0 | -4 | nt | nt
COc1cccc(C(C(=O)NCc2ccccc2)N2CCN(c3ccccc3F)CC2)c1OC (stereo not drawn) | nt | nt | 2 | nt | 0 | -1 | nt | nt
CN(C(=O)C1CCOC1)c1nnc(-c2ccccn2)s1 (stereo not drawn) | -3 | -8 | -89 | -98 | 41* | -31 | 50* | 48*
O=C(c1cc(-c2cccs2)nc2ccccc12)N1CCN(CCO)CC1 | nt | nt | i | -5 | 14* | -348 | 22* | 14* | K7 EDANS ctr=>69
Cc1nc2ccc(-c3nc4cc(N)ccc4o3)cc2[nH]1 | -1 | 10 | -385 | -102 | 28* | -93 | 46* | 49*
Cc1cc(Cl)ccc1OCC(=O)N1CC(C)CC(C)C1 (stereo not drawn) | 2 | 6 | -5 | -35 | 0 | -1 | nt | nt
COCOc1ccc(-c2ncc(OC)nc2NC(=O)c2cc(C)oc2C)cc1 | nt | nt | -235 | 2 | 8 | -55 | nt | nt
CCC1OC23CCCCC2C(C#N)(C(=N)O3)C1(C#N)C#N (stereo not drawn) | 0 | 3 | i | -14 | 14* | -411 | 68* | 62*
SMILES | NR2E3 ag-1 | GASC-1 inh | ADAM10 inh | NR2E3 ag-2 | KLK7 zymogen act | ADAM17 inh | KLK7 act conf | EDANS-DABCYL int | others
CCc1nnc(N/N=C/c2ccc(O)c(OC)c2)n1N | 3 | -1 | -3 | -49 | 0 | -3 | nt | nt
CC(=O)c1cccc(NC(=O)c2ccc(NS(C)(=O)=O)cc2)c1 | 6 | -2 | 4 | -12 | 1 | 1 | nt | nt
O=C(NCCc1ccccc1C(F)(F)F)c1cc(COc2ccccc2)on1 | nt | nt | 6 | -9 | 0 | 4 | nt | nt
CCCCNC(=O)c1cc2c(=O)n3cccc(C)c3nc2n(CCN2CCOCC2)c1=N | 2 | -6 | i | -1 | 16* | i | 6 | 10*
O=C1CCCCC1Sc1nnc(-c2ccc3c(c2)OCO3)o1 (stereo not drawn) | -2 | -2 | -4 | 3 | 0 | 2 | nt | nt
COc1ccc2oc(C(=O)OCC(=O)N3CCN(c4ccccc4)CC3)c(C)c2c1 | 1 | 7 | -44 | 0 | -1 | -15 | nt | nt
COc1ccccc1Oc1c(C)oc2cc(OC(=O)c3ccco3)ccc2c1=O | -1 | nt | i | -25 | 131* | -440 | 785* | 792*
Cc1cnc(-c2nnc(N(C)C(=O)c3cccnc3)s2)cn1 | 2 | -33 | -21 | -52 | 42* | -8 | 72* | 74*
CCCCn1nc(C(=O)Oc2ccc3c(C)cc(=O)oc3c2)c2ccccc2c1=O | 1 | 2 | i | -20 | 45* | i | 64* | 69*
CC(c1nc2ccccc2[nH]1)n1c(=O)c(-c2cccs2)nc2ccccc21 (stereo not drawn) | nt | nt | -378 | nt | 190* | -123 | 22* | -25 | K7 EDANS ctr=7.5*
O=C(NCCCc1ccccc1)[C@H](CO)NC1(C(=O)NCCc2c[nH]c3ccccc23)CCCCC1 | nt | nt | 0 | nt | nt | -3 | nt | nt
C[C@H](O)[C@@H]1CN2CCc3c([nH]c4ccccc34)[C@@H]2C[C@@H]1N(C)C(=S)NCCc1ccccc1 | nt | nt | i | 3 | 39* | -169 | 4 | 3
O=[N+]([O-])c1cc(Br)c(Nc2ccccc2)c([N+](=O)[O-])c1 | -1 | 7 | 19 | -35 | 0 | 5 | nt | nt
CC[C@]12c3[nH]c4cc(-c5ccco5)ccc4c3CCN1C(=O)[C@@H](CC(=O)NCCCOC)C[C@@H]2C(=O)N1CCN(C(=O)C2CC2)CC1 | nt | nt | i | -9 | 89* | -303 | 81* | 94*
Cc1ccc2cccc(Oc3ncnc4scc(-c5ccccc5)c34)c2n1 | 4 | 3 | 1 | 7 | 0 | 3 | nt | nt
